Measured values reported in ChEMBL document CHEMBL1146462, “New communesin derivatives from the fungus Penicillium sp. derived from the Mediterranean sponge Axinella verrucosa” (J Nat Prod, 2004).
Converted amounts (≈) assume the structure as drawn. The source made the active and inactive calls. No cut-off for these calls is given here.

Assays:
[1] = test system: U-937; assay: Antiproliferative activity against human U937 cells after 48 hrs by MTT assay; assay type: functional; details: U-937, 48 h, read-out: ED50 (the source's name)
Method in brief: (§1)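 Human leukemia cell lines were tested for antiproliferative activity by MTT assay and by radioactive thymidine incorporation. Results are given as ED₅₀ in μg/mL.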

[2] = test system: THP-1; assay: Antiproliferative activity against human THP1 cells after 48 hrs by MTT assay; assay type: functional; details: THP-1, 48 h, read-out: ED50 (the source's name); method in brief: as §1
[3] = Antiproliferative activity against human NAMALWA cells after 48 hrs by MTT assay; assay type: functional; details: NAMALVA, read-out: ED50 (the source's name); method in brief: as §1
[4] = test system: MOLT-3; assay: Antiproliferative activity against human MOLT3 cells after 48 hrs by MTT assay; assay type: functional; details: MOLT-3, 48 h, read-out: ED50 (the source's name); method in brief: as §1
[5] = test system: L-428; assay: Antiproliferative activity against human L428 cells after 48 hrs by MTT assay; assay type: functional; method in brief: as §1
[6] = Antiproliferative activity against human SUP-B15 cells after 48 hrs by MTT assay; assay type: functional; details: SUP-B15, 48 h, read-out: ED50 (the source's name); method in brief: as §1
[7] = Toxicity in Artemia salina; assay type: organism-based; details: in vivo

Compound	EC50 [1] [mg/L]	EC50 [2] [mg/L]	EC50 [3] [mg/L]	EC50 [4] [mg/L]	EC50 ([5]; L-428, 48 h, read-out: ED50 (the source's name)) [mg/L]	EC50 [6] [mg/L]	LC50 [7] [mg/L]	Activity [5]
C/C=C/C=C/C(=O)N1CC[C@@]23c4ccccc4N[C@@H]4N(C)c5cccc6c5[C@@]42CCN([C@@H]13)[C@@H]6[C@H]1OC1(C)C [COMMUNESIN B]	10.4 (≈ 20.4 µM)	11.4 (≈ 22.4 µM)	9.9 (≈ 19.5 µM)	8.1 (≈ 15.9 µM)	> 20	7.2 (≈ 14.2 µM)	0.3 (≈ 0.59 µM)	
C/C=C/C=C/C(=O)N1CC[C@@]23c4ccccc4N[C@@H]4Nc5cccc6c5[C@@]42CCN([C@@H]13)[C@@H]6[C@H]1OC1(C)C [COMMUNESIN C]	11.3 (≈ 22.8 µM)	13.1 (≈ 26.5 µM)	8.2 (≈ 16.6 µM)	8.6 (≈ 17.4 µM)		10.8 (≈ 21.8 µM)	1.96 (≈ 3.96 µM)	inactive
C/C=C/C=C/C(=O)N1CC[C@@]23c4ccccc4N[C@@H]4N(C=O)c5cccc6c5[C@@]42CCN([C@@H]13)[C@@H]6[C@H]1OC1(C)C [COMMUNESIN D]	13.1 (≈ 25.1 µM)	16.2 (≈ 31 µM)	14.6 (≈ 27.9 µM)	9.9 (≈ 18.9 µM)		9 (≈ 17.2 µM)	0.57 (≈ 1.09 µM)	inactive
